Experiment [1] has as its target Induced myeloid leukemia cell differentiation protein Mcl-1 (Homo sapiens, UniProt Q07820). Briefly: Competitive binding affinity to Mcl-1 (unknown origin) using 5-FAM-Bid-BH3 peptide preincubated for 30 mins before 5-FAM-Bid-BH3 peptide addition and measured 20 mins after 5-FAM-Bid-BH3 peptide addition by fluorescence polarization assay. In a few lines:
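Mcl-1 preincubated 30 min at room temperature with compound in PBS (pH 7.3; 140 mM NaCl, 2.7 mM KCl, 1.8 mM KH₂PO₄). IC50 fitted, Ki calculated; three separate experiments.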
A general note: Polarisation of emitted light reports the rotation of a fluorescent probe.

A further experiment concerns the target Bcl-2-like protein 1 (Homo sapiens, UniProt Q07817). Briefly: Competitive binding affinity to Bcl-XL (unknown origin) using 5-FAM-Bid-BH3 peptide preincubated for 30 mins before 5-FAM-Bid-BH3 peptide addition and measured 20 mins after 5-FAM-Bid-BH3 peptide addition by fluorescence polarization assayy. The method in brief: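 Same FP competition with FAM-Bid-BH3 peptide at 10 nM final in PBS pH 7.3. Protein and compound preincubated 30 min at room temperature. Final Bcl-2 376 nM, final Bcl-XL 170 nM. Polarization read at ex 485/em 535 nm in triplicate. IC50 fitted, then converted to Ki.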

The target of experiment [2] is Apoptosis regulator Bcl-2 (Homo sapiens, UniProt P10415). Briefly: Competitive binding affinity to Bcl-2 (unknown origin) using 5-FAM-Bid-BH3 peptide preincubated for 30 mins before 5-FAM-Bid-BH3 peptide addition and measured 20 mins after 5-FAM-Bid-BH3 peptide addition by fluorescence polarization assay. The method in brief: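 Same FP competition with FAM-Bid-BH3 peptide at 10 nM final in PBS pH 7.3. Protein and compound preincubated 30 min at room temperature. IC50 fitted, then converted to Ki.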

The test system of a further experiment is MDA-MB-231. In words: Antiproliferative activity against human MDA-MB-231 cells after 48 hrs by MTT assay. Type of experiment: functional, cell-based. The conditions noted are these: MDA-MB-231, 48 h. The method in brief: (§1)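 Cells grown in RPMI1640 with 10% fetal bovine serum at 37 °C, 5% CO₂. Log-phase cells seeded at 5000 per well and incubated 12 h, then exposed to a range of compound concentrations for 48 h. MTT (5 mg/mL) added for 4 h, medium removed, formazan dissolved in DMSO, absorbance read. IC50 reported.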
On the technique in general: Tetrazolium dyes change colour on reduction, which living cells bring about.

A short description of experiment [3]: Antiproliferative activity against human PC3 cells after 48 hrs by MTT assay. The conditions noted are these: PC-3, 48 h. It counts as functional, cell-based. The method in brief:
as §1

A further experiment relates to K562. Briefly: Antiproliferative activity against human K562 cells after 48 hrs by MTT assay. It counts as functional, cell-based. The conditions noted are these: K562, 48 h. The method in brief: as §1

Molecules are shown by their SMILES. pIC50, pKi: −log10 of the molar value. Bounds are passed on as bounds.

Sequence of Apoptosis regulator Bcl-2 (P10415 whole entry): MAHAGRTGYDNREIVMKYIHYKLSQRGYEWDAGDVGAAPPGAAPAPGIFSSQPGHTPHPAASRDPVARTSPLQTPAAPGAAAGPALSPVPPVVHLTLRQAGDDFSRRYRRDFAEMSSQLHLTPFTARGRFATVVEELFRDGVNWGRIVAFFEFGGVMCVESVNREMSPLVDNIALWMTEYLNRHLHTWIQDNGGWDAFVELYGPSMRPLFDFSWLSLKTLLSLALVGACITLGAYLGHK
Sequence of Induced myeloid leukemia cell differentiation protein Mcl-1 (Q07820 whole entry): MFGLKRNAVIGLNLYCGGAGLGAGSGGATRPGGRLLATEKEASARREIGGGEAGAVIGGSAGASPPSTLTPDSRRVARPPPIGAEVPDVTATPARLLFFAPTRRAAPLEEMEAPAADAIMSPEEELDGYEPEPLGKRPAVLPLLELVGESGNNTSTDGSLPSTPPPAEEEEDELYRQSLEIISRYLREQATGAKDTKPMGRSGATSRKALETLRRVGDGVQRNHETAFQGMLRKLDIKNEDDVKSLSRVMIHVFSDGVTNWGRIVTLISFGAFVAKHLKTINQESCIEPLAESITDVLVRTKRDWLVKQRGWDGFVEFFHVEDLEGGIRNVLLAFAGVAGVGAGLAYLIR
Sequence of Bcl-2-like protein 1 (Q07817 whole entry): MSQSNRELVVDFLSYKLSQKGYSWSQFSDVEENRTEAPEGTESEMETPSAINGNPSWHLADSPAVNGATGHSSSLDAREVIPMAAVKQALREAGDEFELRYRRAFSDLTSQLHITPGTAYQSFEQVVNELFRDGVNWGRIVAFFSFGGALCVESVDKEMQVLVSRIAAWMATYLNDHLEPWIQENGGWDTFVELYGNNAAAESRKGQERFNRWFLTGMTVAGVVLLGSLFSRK

Broadly, the pKi is the Ki on a negative log10 scale, so that one unit is a factor of ten. Read a low pKi as a large Ki. `CC(C)[C@H](NC(=O)[C@@H]1C[C@H](Oc2ccc(-c3ccccc3)cc2)CN1C(=O)OC(C)(C)C)C(=O)O` showed a pKi in experiment [1] below 5.00.

The compound `Cc1ccc(-c2ccc(O[C@H]3C[C@@H](C(=O)N[C@@H](Cc4ccccc4)C(=O)NS(=O)(=O)c4ccc(C)cc4)N(C(=O)OC(C)(C)C)C3)cc2)cc1` had a pKi in experiment [1] of 5.72.

For orientation: pIC50 means the IC50 on a negative log10 scale, so that one unit is a factor of ten. A higher pIC50 goes with a low IC50. For the compound `Cc1ccc(-c2ccc(O[C@H]3C[C@@H](C(=O)N[C@@H](Cc4ccccc4)C(=O)NS(=O)(=O)c4ccc(Cl)c([N+](=O)[O-])c4)N(C(=O)OC(C)(C)C)C3)cc2)cc1`, the pKi on Bcl-2-like protein 1 is 5.06; in experiment [2] it was 5.34. Moreover, the negative-log IC50 (pIC50) was 4.81 in the experiment with MDA-MB-231, 4.87 in experiment [3] and 4.65 in the experiment with K562.

`CC(C)(C)OC(=O)N1C[C@@H](Oc2ccc(-c3ccccc3)cc2)C[C@H]1C(=O)N[C@@H](Cc1ccc(Br)cc1)C(=O)NS(=O)(=O)c1ccc(Cl)c([N+](=O)[O-])c1`: the results for the pKi (on Bcl-2-like protein 1; in experiment [2]) were 5.66 and 6.03, respectively. Further, the pIC50 in the experiment on MDA-MB-231 is 4.87; in experiment [3], 4.97; with K562, 4.64.

In experiment [1], `CC(C)(C)OC(=O)N1C[C@@H](Oc2ccc(Br)cc2)C[C@H]1C(=O)N[C@@H](Cc1ccccc1)C(=O)O` showed a pKi below 5.00.

Take `CC(C)[C@H](NC(=O)[C@@H]1C[C@H](Oc2ccc(Br)cc2)CN1C(=O)OC(C)(C)C)C(=O)O`: the pKi in experiment [1] was below 5.00.

In experiment [1], `CC(C)C[C@H](NC(=O)[C@@H]1C[C@H](Oc2ccc(-c3ccccc3)cc2)CN1C(=O)OC(C)(C)C)C(=O)O` gave a pKi below 5.00.

Turning to `CC(C)(C)OC(=O)N1C[C@@H](Oc2ccc(-c3ccccc3)cc2)C[C@H]1C(=O)N[C@@H](Cc1ccc(Br)cc1)C(=O)NS(=O)(=O)c1ccccc1`, in experiment [1], the pKi is 5.92.

In turn, `Cc1ccc(-c2ccc(O[C@H]3C[C@@H](C(=O)N[C@@H](Cc4ccccc4)C(=O)NS(=O)(=O)c4ccccc4)N(C(=O)OC(C)(C)C)C3)cc2)cc1` showed a negative-log Ki (pKi) in experiment [1] of 5.80.

Consider `Cc1ccc(S(=O)(=O)NC(=O)[C@H](Cc2ccc(Br)cc2)NC(=O)[C@@H]2C[C@H](Oc3ccc(-c4ccccc4)cc3)CN2C(=O)OC(C)(C)C)cc1`, for which the pKi in experiment [1] was 6.00.

In experiment [1], `CC(C)(C)OC(=O)N1C[C@@H](Oc2ccc(-c3ccccc3)cc2)C[C@H]1C(=O)N[C@@H](Cc1c[nH]c2ccccc12)C(=O)NS(=O)(=O)c1ccccc1` showed a pKi of 5.49. This pKi lies 0.51 log units lower than the previous one.

`CC(C)(C)OC(=O)N1C[C@@H](Oc2ccc(-c3ccccc3)cc2)C[C@H]1C(=O)N[C@H](C(=O)O)c1ccccc1` had a pKi in experiment [1] below 5.00.

For `CC(C)(C)OC(=O)N1C[C@@H](Oc2ccc(-c3ccccc3)cc2)C[C@H]1C(=O)NCC(=O)O`, the negative-log Ki (pKi) in experiment [1] was below 5.00.

In turn, `Cc1ccc(S(=O)(=O)NC(=O)[C@H](Cc2ccccc2)NC(=O)[C@@H]2C[C@H](Oc3ccc(-c4ccccc4)cc3)CN2C(=O)OC(C)(C)C)cc1` had a negative-log Ki (pKi) in experiment [1] of 5.48.

Regarding `CC(C)(C)OC(=O)N1C[C@@H](Oc2ccc(-c3ccccc3)cc2)C[C@H]1C(=O)N[C@@H](Cc1ccccc1)C(=O)O`, the negative logarithm of the Ki (pKi) in experiment [1] was 5.08.

`CC(C)(C)OC(=O)N1C[C@@H](Oc2ccc(Br)cc2)C[C@H]1C(=O)N[C@H](C(=O)O)c1ccccc1` gave a negative logarithm of the Ki (pKi) in experiment [1] below 5.00.

In experiment [1], `CC(C)(C)OC(=O)N1C[C@@H](Oc2ccc(Br)cc2)C[C@H]1C(=O)NCC(=O)O` gave a pKi below 5.00.

In the case of `Cc1ccc(-c2ccc(O[C@H]3C[C@@H](C(=O)N[C@@H](Cc4ccc(Br)cc4)C(=O)NS(=O)(=O)c4ccc(Cl)c([N+](=O)[O-])c4)N(C(=O)OC(C)(C)C)C3)cc2)cc1`, the pKi on Bcl-2-like protein 1 is 5.92; in experiment [2] it was 6.26. Besides, the figures for the pIC50 (with MDA-MB-231; in experiment [3]; in the experiment on K562) were 4.83, 4.86 and 4.66, respectively.

For the compound `CC(C)C[C@H](NC(=O)[C@@H]1C[C@H](Oc2ccc(Br)cc2)CN1C(=O)OC(C)(C)C)C(=O)O`, the pKi in experiment [1] is below 5.00.

For `CC(C)(C)OC(=O)N1C[C@@H](Oc2ccc(-c3ccc(Cl)cc3)cc2)C[C@H]1C(=O)N[C@@H](Cc1ccc(Br)cc1)C(=O)NS(=O)(=O)c1ccc(Cl)c([N+](=O)[O-])c1`, the values for the pKi (at Bcl-2-like protein 1; in experiment [2]) were 5.68 and 6.08, respectively. In addition, the pIC50 is 4.80 with MDA-MB-231, 4.95 in experiment [3] and 4.66 in the experiment with K562.

As to `Cc1cc2c(C(C)C)c(O)c(O)c(C=O)c2c(O)c1-c1c(C)cc2c(C(C)C)c(O)c(O)c(C=O)c2c1O` [GOSSYPOL], the pKi in experiment [1] was 6.41; on Bcl-2-like protein 1 it was 6.11. Moreover, the pIC50 in the experiment with MDA-MB-231 was 5.03; in experiment [3] it was 5.24; in the experiment with K562 it was 5.23.

These data come from ChEMBL document CHEMBL3734725, “Design, synthesis and preliminary biological studies of pyrrolidine derivatives as Mcl-1 inhibitors” (Bioorg Med Chem, 2015).
